39 compounds from PubChem BioAssay can be followed below.

Molecules are shown by their SMILES. Unmarked numbers belong to inactive results.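 Rule for the calls, unless noted: active = viability increase at or above a cutoff of the median across tested compounds plus 3 SD (cut at about 8.5% in these data, passing the limit was not always enough); inconclusive = some gains above the cutoff, reason not given; inactive = the rest.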

The first experiment can be described thus: S. cerevisiae growth inhibition in restrictive medium, OD615, pilot screen, restrictive growth control, yeast lifespan reduction project (AID 706;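 active = growth inhibition above a set limit, 3 SD over mean compound inhibition, in both replicates, cut at about 43% in these data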;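 note: modified DeaD lifespan yeast strain shifted to restrictive glucose medium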). Conditions: OD615, 48 h, at 10 µM, stronger effect = higher value. The method, boiled down:
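material = engineered S. cerevisiae DeaD strain | buffer or medium = glucose-based CSMM-D restrictive medium | dosing = one concentration, 10 µM final, 0.25% DMSO | schedule = 4 h pre-growth plus 48 h compound exposure, 30 °C | detection = OD615 absorbance reading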
Consider `N#Cc1c2n(c3c(=O)n(Cc4ccc(Cl)cc4)cnc13)CCCC2`, for which the growth inhibition was -5.03%.

Take `COc1cccc(-n2c(Cc3cc(=O)[nH]c(=O)[nH]3)nnc2SCC(=O)N2CCCCCC2)c1`: the growth inhibition is -12.1%.

With `CCOC(=O)CN1CC23C=CC(O2)C(C(=O)NC2CCCCCC2)C3C1=O` (stereo not drawn), the growth inhibition was 3.45%.

As to `Cc1ccc(C(=O)COC(=O)c2cnccn2)cc1`, the growth inhibition was -10.8%.

As for `Cc1cc(C)n(-c2nc(C)nc(NCc3ccccc3)n2)n1`, the growth inhibition is -11.6%.

Consider `CC(CCc1ccccc1)NC(=O)C1CCN(C(=O)c2sccc2-n2cccc2)CC1` (stereo not drawn), for which the growth inhibition is 0.295%.

Turning to `Cc1onc(-c2ccccc2Cl)c1C(=O)N1CCCCC1C(=O)O` (stereo not drawn), the growth inhibition was -2.38%.

Turning to `O=C(c1ccc(=O)[nH]c1)N(Cc1ccco1)C1(C(=O)NC2CCCCC2)CCCCC1`, the growth inhibition is -18.9%.

As to `CCCS(=O)(=O)c1nc(S(=O)(=O)c2ccc(C)cc2)c(N2CCCC2)s1`, the growth inhibition is 9.56%.

`CCOC(=O)N1CCC(N2C(=O)c3ccccc3C2=O)CC1`: the growth inhibition is -3.71%.

In the case of `O=c1oc(-c2cc3ccccc3o2)nc2sc3c(c12)CCCC3`, the growth inhibition is -6.6%.

`O=C(NC1CCN(Cc2ccccc2)CC1)C1CCN(c2nnc(-n3cccc3)s2)CC1`: the growth inhibition is -0.61%.

Take `Cn1nc(-c2ccc(Cl)cc2)c2cc(C(=O)NCCCN3CCOCC3)sc21`: the growth inhibition is 5.94%.

Take `CC(C)N(Cc1nc(-c2ccccc2)no1)C(=O)Cc1ccccc1`: the growth inhibition was -16.3%.

In the case of `COc1ccc(CC2CCOC2=O)cc1` (stereo not drawn), the growth inhibition was -8.8%.

Take `CCOc1cccc(=O)c2c(C)n(Cc3ccco3)c(C)c12`: the growth inhibition was -8%.

As to `COc1ccccc1NC(=O)c1ccc(S(=O)(=O)N(C)C)cc1`, the growth inhibition is 6.62%.

Turning to `Cc1noc(NS(=O)(=O)c2ccc(NC(=O)CSc3nc4c(cc3C#N)CCCC4)cc2)c1C`, the growth inhibition was 3.98%.

For `CCOc1ccc(N2C(=O)c3ccccc3C2O)cc1` (stereo not drawn), the growth inhibition was 11.8%.

As to `COc1ccc(N2CCN(c3cc(=O)n(Cc4ccc(F)cc4)c(=O)[nH]3)CC2)cc1`, the growth inhibition was 1.23%.

Take `COc1ccc2nc(NC(=O)c3ccc4ncsc4c3)sc2c1`: the growth inhibition was 13%.

Consider `CC(C)Oc1ccc(N2CC(C(=O)Nc3ccc4c(c3)OCO4)CC2=O)cc1` (stereo not drawn), for which the growth inhibition is -4.22%.

As to `N#Cc1nc(-c2ccccc2F)oc1NCc1ccccc1`, the growth inhibition is 11.3%.

`O=C(CN1CCN(CC(=O)Nc2ccccn2)CC1)Nc1ccccn1`: the growth inhibition was -0.335%.

Regarding `O=C(c1ccccc1)N1CCN(c2ccc(NCc3ccc4c(c3)OCO4)cc2)CC1`, the growth inhibition was -14.4%.

With `Brc1ccccc1Cn1c(-c2cncs2)nc2ccccc21`, the growth inhibition was 25.2%.

`Cc1csc2nc(CNS(=O)(=O)c3ccc(-c4ccccc4)cc3)cn12`: the growth inhibition is 7%.

Regarding `Cc1c(Br)cc(C(=O)N2CCCC2)c(C)c1C`, the growth inhibition was -11.1%.

For `CSc1ccc(S(=O)(=O)N2CCN(Cc3ccc4c(c3)OCO4)CC2)cc1`, the growth inhibition is 14.3%.

In the case of `O=C(NCC(c1cccnc1)N1CCN(c2ccccc2F)CC1)c1ccccc1` (stereo not drawn), the growth inhibition is -2.34%.

As for `CCCS(=O)(=O)NCCc1cc2ccc(OC)cc2[nH]c1=O`, the growth inhibition is -5.31%.

Take `COc1ccc(NC(=O)NCCCN2CCCC2=O)cc1`: the growth inhibition was 8.62%.

Take `CCCOCCOC(=O)C1=C(C)NC(=O)NC1c1cc(Cl)c(O)c(OC)c1` (stereo not drawn): the growth inhibition is -0.16%.

Regarding `CCN(CC)CCCNC(=O)c1cc2c(-c3ccc(Cl)cc3)nn(C)c2s1`, the growth inhibition was 17.3%.

Regarding `O=C(Nc1ccc(OC(F)(F)F)cc1)c1cnc2n(c1=O)CCS2`, the growth inhibition is -1.33%.

On to `Cc1cc(C)c2c(=O)[nH]c(SCC(=O)N3CCCCC3)nc2n1`, for which the growth inhibition was -6.02%.

For `CCCCN(CC)CCNC(=O)c1cc2c(=O)n(C)c3ccccc3c2n1C`, the growth inhibition was -6.07%.

Turning to `Cc1noc(C(=O)N2CCN(c3ccc(F)cc3)CC2)c1Cl`, the growth inhibition is -16.4%.

On to `CCOC(=O)c1ccc(N2C(=O)c3n[nH]c(C)c3C2c2ccccn2)cc1` (stereo not drawn), for which the growth inhibition is 3.62%.

The nature of another experiment: doxorubicin toxicity protection in MRP-1 cells – H69AR cells, CellTiter-Glo, duplicate, MRP-1 activator project, pilot screen (AID 807).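 Note: compound pretreatment 18-22 h then 72 h combined with doxorubicin; 0% = doxorubicin alone and 100% = vehicle without doxorubicin.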 Conditions: H69AR viability with doxorubicin, CellTiter-Glo luminescence; at 10 µM; stronger effect = higher value.
Take `N#Cc1c2n(c3c(=O)n(Cc4ccc(Cl)cc4)cnc13)CCCC2`: the viability increase is 1.08%.

As to `COc1cccc(-n2c(Cc3cc(=O)[nH]c(=O)[nH]3)nnc2SCC(=O)N2CCCCCC2)c1`, the viability increase is -0.94%.

Take `CCOC(=O)CN1CC23C=CC(O2)C(C(=O)NC2CCCCCC2)C3C1=O` (stereo not drawn): the viability increase was -2.93%.

With `Cc1ccc(C(=O)COC(=O)c2cnccn2)cc1`, the viability increase is -1.61%.

Take `Cc1cc(C)n(-c2nc(C)nc(NCc3ccccc3)n2)n1`: the viability increase is -2.88%.

`CC(CCc1ccccc1)NC(=O)C1CCN(C(=O)c2sccc2-n2cccc2)CC1` (stereo not drawn): the viability increase is 2.68%.

With `Cc1onc(-c2ccccc2Cl)c1C(=O)N1CCCCC1C(=O)O` (stereo not drawn), the viability increase is -1.22%.

Take `O=C(c1ccc(=O)[nH]c1)N(Cc1ccco1)C1(C(=O)NC2CCCCC2)CCCCC1`: the viability increase is -3.3%.

In the case of `CCCS(=O)(=O)c1nc(S(=O)(=O)c2ccc(C)cc2)c(N2CCCC2)s1`, the viability increase was -2.03%.

Take `CCOC(=O)N1CCC(N2C(=O)c3ccccc3C2=O)CC1`: the viability increase is 0.37%.

On to `O=c1oc(-c2cc3ccccc3o2)nc2sc3c(c12)CCCC3`, for which the viability increase is 3.77%.

`O=C(NC1CCN(Cc2ccccc2)CC1)C1CCN(c2nnc(-n3cccc3)s2)CC1`: the viability increase was -2.59%.

On to `Cn1nc(-c2ccc(Cl)cc2)c2cc(C(=O)NCCCN3CCOCC3)sc21`, for which the viability increase was -7.82%.

Take `CC(C)N(Cc1nc(-c2ccccc2)no1)C(=O)Cc1ccccc1`: the viability increase was -2.2%.

Regarding `COc1ccc(CC2CCOC2=O)cc1` (stereo not drawn), the viability increase was 0.08%.

In the case of `CCOc1cccc(=O)c2c(C)n(Cc3ccco3)c(C)c12`, the viability increase is -3.8%.

Turning to `COc1ccccc1NC(=O)c1ccc(S(=O)(=O)N(C)C)cc1`, the viability increase was -0.55%.

Consider `Cc1noc(NS(=O)(=O)c2ccc(NC(=O)CSc3nc4c(cc3C#N)CCCC4)cc2)c1C`, for which the viability increase is 0.62%.

Consider `CCOc1ccc(N2C(=O)c3ccccc3C2O)cc1` (stereo not drawn), for which the viability increase was 1.68%.

For the compound `COc1ccc(N2CCN(c3cc(=O)n(Cc4ccc(F)cc4)c(=O)[nH]3)CC2)cc1`, the viability increase was -2.97%.

For the compound `COc1ccc2nc(NC(=O)c3ccc4ncsc4c3)sc2c1`, the viability increase is -3.84%.

Consider `CC(C)Oc1ccc(N2CC(C(=O)Nc3ccc4c(c3)OCO4)CC2=O)cc1` (stereo not drawn), for which the viability increase is -0.37%.

Consider `N#Cc1nc(-c2ccccc2F)oc1NCc1ccccc1`, for which the viability increase was 1.59%.

`O=C(CN1CCN(CC(=O)Nc2ccccn2)CC1)Nc1ccccn1`: the viability increase was -0.95%.

Turning to `O=C(c1ccccc1)N1CCN(c2ccc(NCc3ccc4c(c3)OCO4)cc2)CC1`, the viability increase is -3.84%.

As for `Brc1ccccc1Cn1c(-c2cncs2)nc2ccccc21`, the viability increase is -3.44%.

For `Cc1csc2nc(CNS(=O)(=O)c3ccc(-c4ccccc4)cc3)cn12`, the viability increase is -1.09%.

For the compound `Cc1c(Br)cc(C(=O)N2CCCC2)c(C)c1C`, the viability increase is -2.86%.

Regarding `CSc1ccc(S(=O)(=O)N2CCN(Cc3ccc4c(c3)OCO4)CC2)cc1`, the viability increase is -4.46%.

With `O=C(NCC(c1cccnc1)N1CCN(c2ccccc2F)CC1)c1ccccc1` (stereo not drawn), the viability increase was -4.21%.

For the compound `CCCS(=O)(=O)NCCc1cc2ccc(OC)cc2[nH]c1=O`, the viability increase was -2.79%.

Consider `COc1ccc(NC(=O)NCCCN2CCCC2=O)cc1`, for which the viability increase is 0.12%.

On to `CCCOCCOC(=O)C1=C(C)NC(=O)NC1c1cc(Cl)c(O)c(OC)c1` (stereo not drawn), for which the viability increase was -0.57%.

With `CCN(CC)CCCNC(=O)c1cc2c(-c3ccc(Cl)cc3)nn(C)c2s1`, the viability increase was -8.12%.

`O=C(Nc1ccc(OC(F)(F)F)cc1)c1cnc2n(c1=O)CCS2`: the viability increase was 2.36%.

Take `Cc1cc(C)c2c(=O)[nH]c(SCC(=O)N3CCCCC3)nc2n1`: the viability increase was -0.84%.

For the compound `CCCCN(CC)CCNC(=O)c1cc2c(=O)n(C)c3ccccc3c2n1C`, the viability increase was -5.86%.

As to `Cc1noc(C(=O)N2CCN(c3ccc(F)cc3)CC2)c1Cl`, the viability increase is 1.26%.

For the compound `CCOC(=O)c1ccc(N2C(=O)c3n[nH]c(C)c3C2c2ccccn2)cc1` (stereo not drawn), the viability increase was 0.57%.
